Screening results deposited in PubChem by several laboratories.
An excerpt weighted towards active compounds, which were near 0.64% of everything screened.
Rad51 HR inh: human RAD51 strand exchange inhibitors, primary screen, biochemical, fluorescence | DNA repair protein RAD51 homolog 1 (Homo sapiens), Q06609 | hRad51 DNA strand exchange, fluorescence dequenching | inhibition, % at 10 µM | 200,000 tested, 0.085% active;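 active = inhibition above 40% at the single screening dose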;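 note: 0% = DMSO control wells and 100% = blanks with heterologous ssDNA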
Target sequence (Q06609 whole entry, looked up): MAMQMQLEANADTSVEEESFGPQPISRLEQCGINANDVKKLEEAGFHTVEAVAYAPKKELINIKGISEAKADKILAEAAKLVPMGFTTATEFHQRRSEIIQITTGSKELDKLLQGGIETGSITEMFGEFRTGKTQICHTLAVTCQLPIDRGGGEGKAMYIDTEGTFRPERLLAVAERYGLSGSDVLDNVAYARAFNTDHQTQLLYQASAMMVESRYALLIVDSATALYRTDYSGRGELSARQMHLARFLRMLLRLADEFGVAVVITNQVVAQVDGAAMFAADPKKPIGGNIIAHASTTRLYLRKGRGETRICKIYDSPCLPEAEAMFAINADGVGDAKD
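material = hRad51 filaments on single-stranded DNA | timing = filaments 15 min 37 °C, then compound 30 min | signal = FRET fluorescence dequenching, excitation 485 nm, emission 520 nm | benchmarks = control wells and blank wells on each plate | evaluation = percent inhibition relative to plate controls and blanks | compound = 10 µM final, single point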
TNF necrop inh: inhibitors of TNF-alpha triggered necroptosis, primary screen, cell-based, Jurkat FADD-/-, single concentration. Jurkat FADD-/- TNF necroptosis rescue, ATP luminescence, 24 h; 0 = TNF only, 100 = no-TNF cells. activation (protection from cell death), % at 10 µM. 220,000 tested, 0.068% active. AID 463075, 2010;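 active = activation, meaning protection from cell death, of at least 50% relative to plate controls; inactive = activation below 50%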;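 note: necroptosis triggered by 40 ng/mL TNF-alpha added together with compound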
sdo1 growth: growth rescue of sdo1-depleted yeast, primary screen, S. cerevisiae, bone marrow failure model | S. cerevisiae sdo1-depleted JHY4D growth rescue, OD600 30 h; stronger effect = higher value; pdr5 snq2 efflux-pump mutant strain | z-score at 10 µM | 140,000 tested, 0.21% active | AID 817, 2007;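 active = z-score above 3 at both the 24 hr and the 30 hr optical density reads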;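 note: z-score against mean and SD of all compound wells on the same plate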
zVAD death inh: inhibitors of zVAD-triggered necroptosis, primary screen, L929 cells; L929 zVAD necroptosis rescue, ATP luminescence, 24 h; with zVAD 60 µM; viability rescue, % at 10 µM; 220,000 tested, 0.38% active; AID 1377, 2008;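 active = activation, scaled between plate controls, above about 75%, limit read from the data; inactive = activation under that limit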;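 note: 0% = zVAD with DMSO and 100% = DMSO alone without zVAD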
zVAD necrop conf: inhibitors of zVAD-triggered necroptosis in L929, confirmation, L929 cells, duplicate runs; shares compounds with zVAD death inh; L929 zVAD-induced necroptosis rescue, ATP luminescence, 24 h; activation (protection from necroptosis), % at 10 µM; 760 tested, 16% active;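 active = mean protection from necroptosis of at least 50% over duplicate tests; inactive = mean protection below 50%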;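 note: 0% = cells with zVAD alone and 100% = vehicle cells without zVAD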
An asterisk follows results filed as active; nt = no result given.

SMILES	Rad51 HR inh	TNF necrop inh	sdo1 growth	zVAD death inh	zVAD necrop conf
CC1CCCC(NC(=O)CCNS(=O)(=O)c2ccc(Br)cc2)C1C (stereo not drawn)	-6	1	nt	77*	7
Cc1nc2cc(NC(=O)Nc3ccc(Br)cc3)ccc2o1	10	1	nt	80*	1
O=C(N/N=C/c1cnc(N2CCCCC2)s1)c1ccc(C(F)(F)F)cc1	nt	1	nt	0	nt
O=C(CCl)Nc1c[nH]c(=O)[nH]c1=O	nt	44	nt	81*	12
O=C(NCc1ccc(F)cc1)c1cc2n(n1)C(C(F)(F)F)CC(C1CC1)N2 (stereo not drawn)	2	2	0.84	1	nt
CC(NC(=O)CSCc1ccc(Br)cc1)c1ccccc1 (stereo not drawn)	nt	9	nt	0	nt
CC1(C)CC(=O)C2=C(C1)Oc1nc3ccccc3cc1C2C(C#N)C#N (stereo not drawn)	-5	-12	-0.77	90*	2
O=C(CN(Cc1cccs1)C(=O)CCC(=O)Nc1nccs1)NCc1ccccc1	2	-2	1	0	nt
Cc1ccc(NC(=O)CCNS(=O)(=O)c2cc(Br)cnc2N)cc1Cl	nt	4	-0.26	nt	nt
Cc1ncsc1C(=O)Nc1nc2c(s1)CC(C)CC2 (stereo not drawn)	-2	-7	0.18	0	nt
O=Nc1c2ccc[nH]c-2c2ccc([N+](=O)[O-])cc12	10	1	nt	75*	0
CCn1c(SCc2ccc(F)cc2)nnc1-c1nn(-c2ccccc2)ccc1=O	3	-2	-0.23	0	nt
Cc1cccc(-n2c(CNC(=O)Cc3ccccc3)n[nH]c2=S)c1	nt	1	nt	1	nt
O=c1[nH]c2ccccc2nc1/C=C/c1ccccc1	nt	1	nt	78*	29
COc1ccc(C(=O)Nc2nccs2)cc1OC	nt	30	1	80*	46
Cc1cc(C)c2c(N)c(C(=O)N/N=C/c3cccnc3)sc2n1	5	-10	nt	79*	36
Cc1ccc(NC(=O)COc2ncnc3ccccc23)cc1S(=O)(=O)N1CCOCC1	nt	1	-0.1	0	nt
O=C(O)Cc1sc(-c2ccccc2)nc1-c1ccccc1	-1	-3	-0.6	1	nt
O=C(CCl)N(c1ccccc1)C1CCCCC1	13	-20	nt	78*	66*
Cc1ccc(NC(=O)c2cccc(OCc3c(C)noc3C)c2)cc1	0	-2	-0.46	79*	10
NC(=O)COc1ccc(=O)n(-c2ccccc2)n1	-5	0	1.4	0	nt
Cc1ccccc1CN1[C@@H](C(C)C)COCCS1(=O)=O	12	nt	nt	nt	nt
O=C(CCC(=O)N1CCN(C(=O)c2ccco2)CC1)c1ccc(F)cc1	1	0	nt	76*	2
O=C(NCCCO)C12CC3CC(CC(C3)C1)C2	nt	-1	nt	1	nt
CCC(=O)Nc1nc2ccc3sc(C)nc3c2s1	4	-4	nt	79*	8
SMILES	Rad51 HR inh	TNF necrop inh	sdo1 growth	zVAD death inh	zVAD necrop conf
Cc1cc(NC(=O)COC(=O)C2COc3ccccc3O2)no1 (stereo not drawn)	-12	-1	-0.68	0	nt
O=C(C1COc2ccccc2O1)N1CCCC1 (stereo not drawn)	6	2	-0.15	-1	nt
O=C(CSc1nc(O)cc(=O)[nH]1)N1c2ccccc2CCc2ccccc21	nt	4	nt	-1	nt
O=C(Nc1nccs1)c1cccc(NC(=O)C(F)(F)F)c1	-22	15	nt	97*	47
CCOc1cc(/C=N/Nc2nc3ccccc3[nH]2)cc(Br)c1OCC(=O)N(C)C	1	43	nt	78*	58*
CCN(CC)CCn1c2ccccc2c2cnc(N)c(C#N)c21	12	-10	-1.8	75*	70*
CC(=O)c1cccc(NC(=O)Nc2cccnc2)c1	-3	1	2	0	nt
OCCCc1nc2ccccc2[nH]1	nt	-1	nt	0	nt
C/C(=N\NC(=O)c1ccc(NS(=O)(=O)c2cccs2)cc1)c1ccc(C(C)(C)C)cc1	1	7	0.6	82*	6
COc1ccc(N=Cc2c(O)[nH]c3ccccc23)cc1	-9	-2	-0.72	77*	76*
COc1cc(/C=C2\Oc3cc(O)ccc3C2=O)ccc1O	-38	-3	nt	76*	27
CCc1ccccc1NC(=S)N(CCN(C)C)Cc1cccs1	-5	1	nt	0	nt
O=c1[nH]c2ccccc2nc1/C=C/c1ccc(O)cc1	-22	-6	nt	81*	82*
CCCn1c(NC(=O)c2cccc(S(=O)(=O)N3CCCC3)c2)nc2ccccc21	-2	-2	-1	71	nt
CC1=CC(=O)C(C(C)C)=C/C1=N\OC(=O)c1cccc2nc(C)oc12	-11	-2	-0.39	87*	4
CCOc1cc(/C=N/NC(=O)c2cc(C3CC3)[nH]n2)ccc1O	-19	9	nt	91*	7
CC(C)Nc1nnc(SCC(=O)Nc2ccc3c(c2)C(=O)c2ccccc2C3=O)s1	-12	2	-0.41	81*	45
O=C(COC(=O)c1cc(S(=O)(=O)N2CCCCC2)ccc1N1CCOCC1)NC1CCS(=O)(=O)C1 (stereo not drawn)	2	0	nt	2	nt
CCOC(=O)C1CCN(C(=S)Nc2cc(OC)c(OC)cc2C(=O)OC)CC1	1	1	0.48	-1	nt
Cc1ccc(CN2CCS(=O)(=O)CC2)o1	9	14	nt	83*	5
Cc1ccc(NC(=O)Nc2cccnc2)cc1NC(=O)Nc1cccnc1	13	-11	nt	77*	6
Cn1nc(C(C)(C)C)cc1NC(=O)Nc1cc(Cl)cc(Cl)c1	-15	22	nt	94*	93*
COc1ccccc1NC(=O)CSc1nnc(-c2ccncc2)o1	-8	-1	0.67	0	nt
CNC(=O)c1cc(Nc2nnc(-c3ccc(O)cc3)c3ccccc23)ccc1OC	7	-2	nt	80*	2
CNC(=O)C12CCC(C)(c3nc4cc(C)c(C)cc4nc31)C2(C)C (stereo not drawn)	-2	0	0.27	0	nt
SMILES	Rad51 HR inh	TNF necrop inh	sdo1 growth	zVAD death inh	zVAD necrop conf
O=C(COc1ccccc1)Nc1ccc2[nH]c(=O)[nH]c2c1	-3	-2	nt	76*	2
Cc1ccc(C(=O)Nc2cccc(C(F)(F)F)c2)cc1Nc1ncnc2nc[nH]c12	-6	-4	nt	82*	72*
C=C1CCN([C@H](C(=O)NCc2ccco2)C(C)C)S(=O)(=O)c2ccccc21	-6	4	nt	-1	nt
O=C(Nc1nccs1)c1ccc(CSc2nnnn2-c2ccccc2)cc1	-2	14	-1.3	87*	89*
O=C(CSc1nnc(NC2CCCCC2)s1)Nc1ccc2c(c1)C(=O)c1ccccc1C2=O	14	12	nt	80*	90*
COc1ccc(CCC(=O)N2CC(C)OC(C)C2)cc1 (stereo not drawn)	-2	-1	-0.58	0	nt
